Most compounds without a hit are left out; they make up all but 2% or so of the library.
HCV NS3 hel inh – inhibitors of Hepatitis C virus NS3 helicase. NS3 helicase DNA unwinding, Cy5 molecular beacon fluorescence. inhibition, % at 10.9 µM. actives 0.56% (n = 290,000). AID 1800;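 active = inhibition above the mean of all tested compounds plus 3 SD, set per campaign, cut at about 35% in these data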;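 note: 0% = DMSO wells and 100% = thioflavine S control wells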
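System: Hepatitis C virus NS3 helicase domain fragment enzyme | Reagent: Annealed dual-labelled DNA beacon duplex, ATP-started | Compound dosing: 10.9 µM single point, 0.8% DMSO | Incubation: 1 h reaction at 25 °C, ATP-initiated | Technique: Cy5 fluorescence | Evaluation: Percent inhibition from t60/t0 fluorescence ratio | Benchmarks: Low DMSO, high thioflavine S at 110 µM | Replication: Singlicate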
MLLE-PAM2 inh – blocks PAM2 peptide binding to the PABP1 MLLE domain. GST-MLLE / FITC-PAM2 fluorescence polarization. inhibition, % at 20 µM. actives 0.36% (n = 360,000); in the data active = inhibition above about 35%, passing the limit was not always enough;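 note: plate controls were DMSO wells with GST-MLLE for no effect and wells lacking GST-MLLE protein for full effect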
FID counter – counter-screen for HCV NS3 helicase inhibitors: DNA intercalator displacement | DNA fluorescent intercalator displacement, fluorescence | inhibition, % at 7.9 µM | actives 0.17% (n = 290,000); in the data active = inhibition above about 37%;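 note: 0% = vehicle and 100% = reference compound; higher means more ethidium bromide displaced from hairpin DNA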
HCV core dimer – blocks dimerization of HCV core protein; TR-FRET GST/Flag-core106 dimerization, 1536-well; inhibition, % at 5 µM; actives 0.33% (n = 300,000);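 active = inhibition above the mean of all tested compounds plus 3 SD, set per screening campaign, cut at about 45% in these data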
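Material: Tagged HCV core106 pair (GST and Flag) | Amount: GST-core106 13.5 nM, Flag-core106 17 nM | Medium: KF-containing HEPES buffer, pH 7.45, DTT, CHAPS, BSA | Reagent: Eu donor and XL665 acceptor anti-tag antibodies | Schedule: 4 h at 22.5 °C | Technique: Time-resolved FRET, ex 340 nm, em 617 and 671 nm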
eIF4H FP inh – inhibitors of RNA binding by human eIF4H. Q15056. inhibition, % at 35 µM. actives 0.94% (n = 290,000). eIF4H fluorescence polarization binding assay. AID 2012;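 note: calls also rest on retests at 20 µM and on dose response follow-up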
PABP FP inh – PABP-poly(A) binding inhibition. actives 1% (n = 290,000). PABP-poly(A) RNA binding, fluorescence polarization. AID 2014. P11940. inhibition, % at 35 µM;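 note: calls also rest on retests at 20 µM and on dose response follow-up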
The depositor's hits bear a star; i = inactive; ? = inconclusive; . = not tested or not shown; + = active, no number. Unless noted, the rule behind the calls is not given here.

SMILES | HCV NS3 hel inh | MLLE-PAM2 inh | FID counter | HCV core dimer | eIF4H FP inh | PABP FP inh
Cn1cnnc1SCc1ccc(-c2ccc(Br)cc2)o1 | 24 | -21 | -8 | 64* | 12 | 9
COc1nccnc1NS(=O)(=O)c1ccc(NC(=S)NC(=O)/C=C/c2ccccc2)cc1 | 2 | 45* | -3 | 3 | 1 | 8
CCc1nc2ccc(C(=O)NCCOc3ccc(OC)cc3)cn2c1N(C)C(=O)Cc1ccccc1 | . | -3 | . | . | . | .
O=C(N/N=C\c1c(O)ccc2ccccc12)c1ccc(S(=O)(=O)N2CCCCC2)cc1 | 3 | -155 | -2 | 7 | 64* | 54*
CCOC(=O)c1ccc(NC(=S)N2CCN(C(=O)C3CCCO3)CC2)cc1 (stereo unspecified) | 6 | -30 | -27 | -9 | 6 | 3
CCCCSc1oc(-c2ccco2)nc1S(=O)(=O)c1ccccc1 | -5 | -138 | -26 | 7 | 4 | 11
CSc1ccc(Cn2c(C)c(C(=O)NCc3ccc4c(c3)OCO4)sc2=O)cc1 | . | 1 | . | . | . | .
COc1ccc(NC(=S)NC(NC(=O)c2ccccc2Cl)C(Cl)(Cl)Cl)c([N+](=O)[O-])c1 (stereo unspecified) | 4 | 39* | 7 | 5 | 0 | 14
CCN(CC)Cc1cc(O)c(CN(CC)CC)cc1O | 17 | 74* | -4 | . | ? | -3
CCOc1ccc(C2C(C(=O)c3ccc(C)o3)=C(O)C(=O)N2c2cc(C)on2)cc1OC (stereo unspecified) | 18 | -5 | -37 | -5 | 29 | 3
O=C(N/N=C/c1ccc(OCc2ccccc2)cc1)c1ccncc1 | 5 | 5 | -19 | -1 | 6 | 4
O=C(CCNC(=O)c1ccccc1)NCCc1ccc(Cl)cc1 | -11 | -8 | -13 | 4 | -6 | -4
CC1=C/C(=C/N(C)c2ccccc2)C(=O)S1 | 8 | 39 | -4 | 4 | 52* | 67*
COc1ccc(C(C)(C)C)cc1NC(=O)C1CC(=O)N(C2CCCC2)C1 (stereo unspecified) | . | -7 | . | . | . | .
O=C1C=C(O)CC(c2ccco2)C1 (stereo unspecified) | 26 | -1 | -25 | -5 | 104* | 77*
COc1ccccc1NC(=S)NC1CCC(CC2CCC(NC(=S)Nc3ccccc3OC)CC2)CC1 (stereo unspecified) | -3 | -22 | 1 | 48* | 0 | 7
CN(C)c1ccc(/C=C(\C#N)C(=O)c2ccccc2)cc1 | 3 | i | -10 | -4 | ? | ?
COc1ccc(-c2cn3cccnc3n2)cc1NC(=O)c1cc(OC)c(OC)c(OC)c1 | 7 | 6 | -37 | 5 | + | 77*
CCc1cc2c(cc3c(=O)n(CC(=O)NCCCN4CCCCCC4)nc(CC)n32)s1 | -25 | -7 | 8 | -2 | -1 | -6
Cc1cc(C)cc(N2CC(C(=O)OCC(=O)Nc3cc(C)on3)CC2=O)c1 (stereo unspecified) | 6 | 18 | -21 | -2 | -2 | -12
Cc1ccc(/C=c2\sc3nc(-c4ccccc4Br)nn3c2=O)o1 | 33 | -23 | -19 | 32 | 80 | 43
Cc1cccc(OCC(=O)N2CCOCC2)c1 | -2 | 1 | 4 | 0 | 8.3* | 99*
O=C(O)COn1c(-c2ccccc2)nc2ccc([N+](=O)[O-])cc21 | 2 | 34 | 7 | -2 | 104 | 84*
Cc1ccc(Cn2c(=N)c(C(=O)NCc3ccco3)cc3c(=O)n4ccccc4nc32)cc1 | 15 | -31 | -4 | 63* | 75* | 60*
COc1ccc(N2Cc3cccc(C(=O)NC(C)CCc4ccco4)c3C2=O)cc1 (stereo unspecified) | 23 | -19 | -30 | 63* | 88* | 36*
SMILES | HCV NS3 hel inh | MLLE-PAM2 inh | FID counter | HCV core dimer | eIF4H FP inh | PABP FP inh
Cc1c2ccncc2cc2c1[nH]c1ccccc12 | . | -45 | . | . | . | .
CCC(C)c1ccccc1N1CC(C(=O)Nc2ccc(N3CCOCC3)cc2)CC1=O (stereo unspecified) | . | 6 | . | . | . | .
O=C1C=CC(=Nc2ccc3c(c2)C(=O)c2ccccc2-3)O1 | . | -1 | . | . | . | .
NNC(=O)c1oc2nc(-c3ccccc3)cc(-c3ccccc3)c2c1N | 25 | 3 | -14 | 13 | -8 | 1
O=S1(=O)CCC(NC(=S)SCCOc2ccccc2)C1 (stereo unspecified) | 5 | 40* | 2 | 3 | 0 | -5
Cc1ccccc1-n1c(=O)cc(N2CCc3ccccc3C2)[nH]c1=O | 4 | 22 | -7 | -3 | 79* | 93*
CN(Cc1cnc2nc(N)nc(N)c2n1)c1ccc(C(=O)NC(CCC(=O)O)C(=O)O)cc1 (stereo unspecified) | . | 67* | . | . | . | .
CCN(CC)S(=O)(=O)c1cc(NC(=O)Cn2ncc(Cl)c(Cl)c2=O)ccc1C | 8 | -23 | -16 | 38 | 77 | 14*
Cc1ccc(-n2nc(C)c3c2OC(N)=C(C#N)C3c2ccco2)cc1 (stereo unspecified) | 23 | 21 | -12 | -6 | -4 | 7
FC(F)(F)c1ccc2c(c1)NCC1CCCN21 (stereo unspecified) | 24 | -8 | -6 | -13 | 53* | 23*
Cc1cccc2cc(=O)[nH]c(C)c12 | 2 | -86 | -4 | -7 | 0 | 55*
O=c1[nH]c2cc3c(cc2cc1CN(Cc1ccccc1)Cc1nnnn1Cc1ccco1)OCCO3 | 12 | -34 | -8 | . | 39 | 60
CCCc1nc2nc(C)c(NS(=O)(=O)c3ccc(C)c(C)c3)c(=O)n2[nH]1 | . | 7 | . | . | . | .
COc1ccc(C(=O)N2CCCC(C)(C(=O)NS(=O)(=O)C3CC3)C2)cc1 (stereo unspecified) | . | -4 | . | . | . | .
COCCNC(=O)c1cc2c(=O)n3cccc(C)c3nc2n1C | . | -5 | . | -15 | -11 | -2
Cc1ccc2cc(C#N)c(NCc3ccccc3)nc2c1 | 11 | 11 | -12 | 48* | 8 | 0
C#CCOCCOCCOCCNc1nc(N2CCN(C(=O)[C@H](Cc3cc4ccccc4[nH]3)n3cc([C@@H](N)C(C)CC)nn3)CC2)nc(N2CCN(C(=O)[C@H](Cc3cc4ccccc4[nH]3)n3cc([C@@H](N)CC(C)C)nn3)CC2)n1 (stereo partly specified) | -74 | . | 41* | -30 | 1 | 8
COc1cccc(/C=C2\SC(=O)N(CC(=O)NC3CCS(=O)(=O)C3)C2=O)c1 (stereo unspecified) | 17 | 17 | -24 | -14 | -7 | -10
COc1ccc(CCCNC(=O)C2(C)Cc3c(-c4ccc5c(c4)OCO5)ccnc3O2)cc1 (stereo unspecified) | . | 5 | . | . | . | .
Cn1c(=O)c2c(-c3ccccc3)n(-c3cccc(O)c3)cc2n(C)c1=O | . | 19 | . | . | . | .
O=C(NC(=S)Nc1cc([N+](=O)[O-])ccc1O)c1cccnc1 | -7 | 42* | -2 | -5 | 7 | 2
CCN(CC)S(=O)(=O)c1ccc(N2CCCCC2)c(NC(=O)/C=C/c2ccc(OC)c(OC)c2)c1 | -23 | -2 | -17 | 8 | -3 | 10
CC(NC(=O)C1CCN(C(=O)Nc2ccccc2)CC1)c1ccccc1 (stereo unspecified) | . | -11 | . | 1 | . | .
COc1cc(/C=N/NC(=O)c2ccncc2)ccc1OC(=O)c1cccc(Br)c1 | -30 | 3 | -38 | 0 | -3 | -5
O=C(NNC(=O)c1ccncc1)Nc1ccc([N+](=O)[O-])cc1 | -9 | -8 | 8 | -1 | -1 | 58*
O=C(OCc1cc(=O)n2c(n1)sc1ccccc12)c1cccc(O)c1 | 10 | -16 | -3 | 51* | 81 | -19

High-throughput results from PubChem.
